# Experimental data of several laboratories.
# Protocols differ between the studies behind these lines.
SMILES,target or system,assay,test system,conditions,quantity,result
COc1ccccc1NC(=O)/C=C/c1ccc2c(c1)C=CC(C)(C)O2,rat Primary cortical neuron,"cell growth or viability, MTT",,"1 µM, 12 h",viability,83%
CCCCCCCC/C=C\CCCCCCCCNC(=O)CP(=O)(O)O,Enterococcus faecalis,microbial growth,ATCC33186,,MIC,50 µg/mL
Cc1cccc(CSc2nccc(OCCOc3cc(=O)oc4ccccc34)n2)c1,Human coronavirus 229E,cytopathic effect,A549,12.5 µM,inhibition,38.1%
Nc1ncnc2c([C@@H]3N[C@H](CO)[C@@H](O)[C@H]3O)c[nH]c12,Japanese encephalitis virus,"viral replication, inhibitor",Vero 76,0.1 µM,inhibition,0%
CC(C)[C@H](NC(=O)[C@H](CCCNC(=N)N)NC(=O)N[C@@H](Cc1ccccc1)C(=O)O)C(=O)N[C@H](C=O)CCCNC(=N)N,Human coronavirus 229E,viral replication,Huh7.5,,IC50,1.57 µM
CCOC(=O)C1=C[C@@H](OC(CC)CC)[C@H](NC(C)=O)[C@@H](N)C1,Human coronavirus 229E,viral replication,A549,,IC50,7.65 µM
CCCC(=O)CP(=O)(O)O,Enterococcus faecalis,microbial growth,ATCC33186,,MIC,> 200 µg/mL
O=C(Cc1ccc2ccccc2c1)N[C@@H](Cc1ccccc1)C(=O)N[C@@H](Cc1ccccc1)C(=O)N[C@H](Cc1ccc(OP(=O)(O)O)cc1)C(=O)O,HeLa,"cell growth or viability, MTT",,48 h,IC50,428 µM
O=c1cc(OCCCOc2ccnc(SCc3ccc(F)cc3)n2)c2cc(F)ccc2o1,Human coronavirus 229E,cytopathic effect,A549,25 µM,inhibition,65.8%
CCCCCC/C=C\CCCCCCCCCC(=O)NP(=O)(O)O,Enterococcus faecalis,microbial growth,ATCC33186,,MIC,200 µg/mL
COc1cc2c(cc1O)CCN[C@]21CS[C@@H]2c3c(OC(C)=O)c(C)c4c(c3[C@H](COC1=O)N1[C@@H]2[C@H]2c3c(cc(C)c(OC)c3O)C[C@@H]([C@@H]1C#N)N2C)OCO4,Human coronavirus 229E,viral replication,Calu-3,,IC50,0.253 µM
CCCCCCCCCCCCCCCC(=O)NP(=O)(O)O,Enterococcus faecalis,microbial growth,ATCC33186,,MIC,200 µg/mL
COc1ccc(NC(=O)/C=C/c2ccc3c(c2)C=CC(C)(C)O3)cc1,rat Primary cortical neuron,"cell growth or viability, MTT",,"1 µM, 12 h",viability,87%
CC[C@@]1(O)C[C@H](O[C@H]2C[C@H](N(C)C)[C@H](O[C@H]3C[C@H](O)[C@H](O[C@H]4CCC(=O)[C@H](C)O4)[C@H](C)O3)[C@H](C)O2)c2c(cc3c(c2O)C(=O)c2c(O)cccc2C3=O)[C@H]1C(=O)OC,Human coronavirus 229E,viral replication,Calu-3,,IC50,2.34 µM
CC(C)C[C@H](NC(=O)[C@@H](NC(=O)N[C@@H](Cc1ccccc1)C(=O)O)[C@@H]1CCN=C(N)N1)C(=O)N[C@H](C=O)Cc1ccccc1,Human coronavirus 229E,viral replication,Huh7.5,,IC50,23.7 µM
O=C(CCCCCCCCCCOc1ccccc1)CP(=O)(O)O,Enterococcus faecalis,microbial growth,ATCC33186,,MIC,50 µg/mL
CC1(C)C=Cc2cc(C(CC(=O)Nc3ccccc3)Nc3ccccc3)ccc2O1 (centres unmarked),rat Primary cortical neuron,"cell growth or viability, MTT",,"1 µM, 12 h",viability,> 80%
